For assay [1], the system named is Mus musculus. Briefly: Antiinflammatory activity against TPA-induced CD1 mouse ear edema model assessed as neutrophil infiltration by measuring myeloperoxidase content at 1 umol/ear administered topically 10 mins prior to TPA challenge measured after 4 hrs relative to control. It counts as functional. The procedure, abridged:
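Male CD-1 mice (25−30 g), ear edema induced by TPA. Compounds were applied topically at 1 μmol/ear in acetone−CH2Cl2 (1:1). MPO activity, used as a marker of neutrophils, was measured in ear biopsies taken 4 h after application by an adapted Bradley/Suzuki method. Results are given as % MPO content, mean ± SEM, analysed by ANOVA with Dunnett test against control.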

In assay [2] the test system is Mus musculus. The assay is described as follows: Antiinflammatory activity against CD1 mouse ear edema model assessed as reduction of TPA-induced ear edema measured per ear administered topically 10 mins prior to TPA challenge measured after 4 hrs. The format is functional. In a few lines:
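Male CD-1 mice (25−30 g), housed at 27 ± 1 °C on a 12/12 h light−dark cycle with food and water ad libitum. Compounds were applied topically to the ear in acetone−CH2Cl2 (1:1). Edema was induced by TPA and quantified as the weight of ear biopsies taken 4 h after sample application. The ID50 is expressed in μmol/ear. Data are mean ± SEM.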

As for `C=C1[C@@H]2CC(=O)[C@H]([C@@H](C)OC(C)=O)[C@H]2[C@H](C(C)C)[C@@H](OC(=O)[C@@H](C)CC)[C@H]1OC(=O)/C=C(\C)CC`, the results for the Activity in assay [1] and in assay [2] were 12.67% and “Dose-dependent effect”, respectively. For the same compound, the ID50 in assay [2] was 0.17 µmol.
Take `C=C1[C@H]2[C@@H]([C@@H]([C@@H](C)OC(C)=O)C(=O)[C@H]2OC(=O)[C@@H](C)CC)[C@H]([C@@]2(C)CO2)[C@@H](OC(=O)[C@@H](C)CC)[C@H]1OC(=O)/C=C(\C)CC`: the Activity is 19.05% in assay [1] and “Dose-dependent effect” in assay [2]. Moreover, the ID50 in assay [2] amounted to 0.18 µmol.
Regarding `C=C1[C@H]2[C@@H](/C(=C/C)C(=O)[C@H]2OC(=O)[C@@H](C)CC)[C@H]([C@@]2(C)CO2)[C@@H](OC(=O)[C@@H](C)CC)[C@H]1OC(=O)/C=C(\C)CC`, the Activity in assay [1] is 11.07%; in assay [2] it was “Dose-dependent effect”. Moreover, in assay [2], the ID50 turned out to be 0.55 µmol.
Turning to `COc1ccc2c(c1)c(CC(=O)O)c(C)n2C(=O)c1ccc(Cl)cc1` [INDOMETHACIN], the Activity in assay [1] turned out to be 8.83%. Moreover, the ID50 in assay [2] is 0.24 µmol.

Values taken from ChEMBL document CHEMBL3297695, “Sesquiterpenoids from Pittocaulon filare” (2014).
